Results taken from ChEMBL document CHEMBL3868583, “6-Aryl substituted 4-(4-cyanomethyl) phenylamino quinazolines as a new class of isoform-selective PI3K-alpha inhibitors” (Eur J Med Chem, 2016).
In brackets after ≈: the same amount, converted by molar mass.

Columns and labels:
MCF7 = experiment: Induction of cell cycle arrest in human MCF7 cells assessed as accumulation at subG1 phase after 24 hrs by propidium iodide-staining based FACS analysis; assay type: functional
Method in brief: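 MCF-7 or PC-3 cells treated at indicated concentrations for 24 h, pelleted, PBS-washed, fixed in ice-cold 70% ethanol overnight at 4 °C. RNase 0.2 mg/mL 1 h at 37 °C, propidium iodide 10 µg/mL 30 min dark. 10,000 events (FL2-A vs FL2-W) by flow cytometry; fractions in apoptosis/sub-G1, G1, S, G2-M.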

CYP1A2 = target: T1, CYP1A2 (Homo sapiens, UniProt P05177); experiment: Inhibition of human CYP1A2 at 10 uM after 10 mins by fluorescence assay; assay type: ADME
T1 sequence (P05177 whole entry): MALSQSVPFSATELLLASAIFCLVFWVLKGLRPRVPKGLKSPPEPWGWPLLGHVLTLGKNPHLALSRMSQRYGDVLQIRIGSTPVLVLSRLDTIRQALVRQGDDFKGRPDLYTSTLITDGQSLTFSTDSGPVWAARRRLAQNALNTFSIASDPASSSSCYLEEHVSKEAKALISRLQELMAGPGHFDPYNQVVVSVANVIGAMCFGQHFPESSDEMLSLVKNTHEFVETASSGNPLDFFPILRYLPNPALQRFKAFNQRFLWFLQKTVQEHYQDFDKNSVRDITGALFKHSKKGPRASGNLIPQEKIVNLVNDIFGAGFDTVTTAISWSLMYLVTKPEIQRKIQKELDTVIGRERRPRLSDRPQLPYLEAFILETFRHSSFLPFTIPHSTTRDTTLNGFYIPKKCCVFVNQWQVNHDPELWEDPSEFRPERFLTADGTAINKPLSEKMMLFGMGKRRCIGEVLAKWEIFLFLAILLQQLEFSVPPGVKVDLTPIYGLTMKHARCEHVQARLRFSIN

Homo sapiens [1] = organism: Homo sapiens; experiment: Selectivity ratio of IC50 for PI3Kbeta (unknown origin) to IC50 for PI3Kalpha (unknown origin)
[2] = Anticancer activity against Swiss mouse EAC cells implanted in Swiss mouse assessed as tumor growth inhibition at 70 mg/kg, ip administered for 1 to 9 days measured on day 12 relative to control; assay type: functional; settings: Ehrlich, read-out: TGI
Method in brief: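 Swiss mice given 1 × 10^7 EAC cells i.p. on day 0, randomized next day (treated n=7, control n=10). Compound given i.p. days 1-9; saline control (0.2 ml i.p.), 5-fluorouracil 20 mg/kg i.p. reference. Sacrificed day 12; ascitic fluid collected; % TGI from total peritoneal tumor cell count versus control.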

[3] = Cytotoxicity against human HL60 cells assessed as cell growth inhibition after 48 hrs by MTT assay; assay type: functional; settings: HL-60, 48 h
Method in brief: (§1)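 MTT assay: 3 × 10^3 cells/well seeded, compounds added after 24 h at final […], 48 h exposure. MTT (2.5 mg/mL in PBS) added, formazan dissolved in DMSO, absorbance 570 nm. Viability as % of untreated; three independent experiments, mean ± SD.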

[4] = Thermodynamic equilibrium solubility of compound in PBS up to 300 ug after 4 hrs by UV absorbance method; assay type: physicochemical; settings: read-out: Therm_solubility
Method in brief: (§2)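 Methanol stock evaporated in wells to give 1–300 µg solid; 200 µl medium (water, PBS, SGF or SIF) added, shaken 300 rpm 4 h at 25 ± 1 °C, equilibrated overnight, centrifuged; supernatant UV absorbance at λmax; saturation point from concentration–absorbance curve; triplicate.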

[5] = Cytotoxicity against human MCF7 cells assessed as cell growth inhibition after 48 hrs by MTT assay; assay type: functional; settings: MCF7, 48 h; method in brief: as §1
Homo sapiens [6] = organism: Homo sapiens; experiment: Selectivity ratio of IC50 for PI3Kdelta (unknown origin) to IC50 for PI3Kalpha (unknown origin)
[7] = Cytotoxicity against human A375 cells assessed as cell growth inhibition after 48 hrs by MTT assay; assay type: functional; settings: A-375, 48 h; method in brief: as §1
[8] = Thermodynamic equilibrium solubility of compound in simulated gastric fluid up to 300 ug after 4 hrs by UV absorbance method; assay type: ADME; settings: read-out: Therm_solubility; method in brief: as §2
CYP2D6 = CYP2D6 (Homo sapiens, UniProt P10635); experiment: Inhibition of human CYP2D6 at 10 uM after 10 mins by fluorescence assay; assay type: ADME
[9] = Efflux ratio of permeability in human Caco2 cells after 90 mins by LC-MS/MS analysis; assay type: ADME, cell-based; settings: Caco-2
Method in brief: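 Caco-2 monolayers grown 21 days (TEER >500). Compound in HBSS with 10 mM HEPES dosed to the apical chamber, and in a repeat run to the basolateral chamber. Both chambers sampled at 0 and 90 min at 37 °C. Analysis by LC-MS/MS.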

[10] = Thermodynamic equilibrium solubility of compound in water up to 300 ug after 4 hrs by UV absorbance method; assay type: physicochemical; settings: read-out: Therm_solubility; method in brief: as §2
[11] = Cytotoxicity against HGF cells assessed as cell growth inhibition after 48 hrs by MTT assay; assay type: toxicity, cell-based; settings: human
[12] = Cytotoxicity against human FR2 cells assessed as cell growth inhibition after 48 hrs by MTT assay; assay type: toxicity, cell-based
[13] = Thermodynamic equilibrium solubility of compound in simulated intestinal fluid up to 300 ug after 4 hrs by UV absorbance method; assay type: ADME; settings: read-out: Therm_solubility; method in brief: as §2
[14] = Cytotoxicity against human PANC1 cells assessed as cell growth inhibition after 48 hrs by MTT assay; assay type: functional; settings: PANC-1, 48 h; method in brief: as §1
[15] = target: Phosphatidylinositol 4,5-bisphosphate 3-kinase catalytic subunit alpha isoform (Homo sapiens, UniProt P42336); experiment: Inhibition of PI3Kalpha (unknown origin) using diC8 PIP2 as substrate at 0.5 uM after 80 mins by ADP-glo assay
CYP3A4 = CYP3A4 (Homo sapiens, UniProt P08684); experiment: Inhibition of human CYP3A4 at 10 uM after 10 mins by fluorescence assay; assay type: ADME
CYP2C19 = CYP2C19 (Homo sapiens, UniProt P33261); experiment: Inhibition of human CYP2C19 at 10 uM after 10 mins by fluorescence assay; assay type: ADME
Homo sapiens [16] = organism: Homo sapiens; experiment: Selectivity ratio of IC50 for PI3Kgamma (unknown origin) to IC50 for PI3Kalpha (unknown origin)
[17] = Cytotoxicity against human PC3 cells assessed as cell growth inhibition after 48 hrs by MTT assay; assay type: functional; settings: PC-3, 48 h; method in brief: as §1
[18] = Cytotoxicity against HEK293 cells assessed as cell growth inhibition after 48 hrs by MTT assay; assay type: toxicity, cell-based; settings: human
PC-3 = experiment: Induction of cell cycle arrest in human PC3 cells assessed as accumulation at subG1 phase after 24 hrs by propidium iodide-staining based FACS analysis; assay type: functional
Method in brief: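 PC-3 cells exposed 24 h at indicated concentrations, pelleted, fixed overnight in ice-cold 70% ethanol at 4 °C, RNase 0.2 mg/mL at 37 °C 1 h, propidium iodide 10 µg/mL 30 min in dark; 10,000 events acquired (FL2-A vs FL2-W); DNA histograms modelled for apoptotic (sub-G1), G1, S and G2-M fractions.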

CYP2C9 = CYP2C9 (Homo sapiens, UniProt P11712); experiment: Inhibition of human CYP2C9 at 10 uM after 10 mins by fluorescence assay; assay type: ADME
Mus musculus = experiment: Toxicity in Swiss mouse implanted with Swiss mouse EAT cells assessed as body weight at 15 mg/kg, ip administered for 1 to 9 days measured on day 13 (reference value: 24.1 g); assay type: organism-based; settings: in vivo

Sequence of Phosphatidylinositol 4,5-bisphosphate 3-kinase catalytic subunit alpha isoform (P42336 whole entry, canonical isoform): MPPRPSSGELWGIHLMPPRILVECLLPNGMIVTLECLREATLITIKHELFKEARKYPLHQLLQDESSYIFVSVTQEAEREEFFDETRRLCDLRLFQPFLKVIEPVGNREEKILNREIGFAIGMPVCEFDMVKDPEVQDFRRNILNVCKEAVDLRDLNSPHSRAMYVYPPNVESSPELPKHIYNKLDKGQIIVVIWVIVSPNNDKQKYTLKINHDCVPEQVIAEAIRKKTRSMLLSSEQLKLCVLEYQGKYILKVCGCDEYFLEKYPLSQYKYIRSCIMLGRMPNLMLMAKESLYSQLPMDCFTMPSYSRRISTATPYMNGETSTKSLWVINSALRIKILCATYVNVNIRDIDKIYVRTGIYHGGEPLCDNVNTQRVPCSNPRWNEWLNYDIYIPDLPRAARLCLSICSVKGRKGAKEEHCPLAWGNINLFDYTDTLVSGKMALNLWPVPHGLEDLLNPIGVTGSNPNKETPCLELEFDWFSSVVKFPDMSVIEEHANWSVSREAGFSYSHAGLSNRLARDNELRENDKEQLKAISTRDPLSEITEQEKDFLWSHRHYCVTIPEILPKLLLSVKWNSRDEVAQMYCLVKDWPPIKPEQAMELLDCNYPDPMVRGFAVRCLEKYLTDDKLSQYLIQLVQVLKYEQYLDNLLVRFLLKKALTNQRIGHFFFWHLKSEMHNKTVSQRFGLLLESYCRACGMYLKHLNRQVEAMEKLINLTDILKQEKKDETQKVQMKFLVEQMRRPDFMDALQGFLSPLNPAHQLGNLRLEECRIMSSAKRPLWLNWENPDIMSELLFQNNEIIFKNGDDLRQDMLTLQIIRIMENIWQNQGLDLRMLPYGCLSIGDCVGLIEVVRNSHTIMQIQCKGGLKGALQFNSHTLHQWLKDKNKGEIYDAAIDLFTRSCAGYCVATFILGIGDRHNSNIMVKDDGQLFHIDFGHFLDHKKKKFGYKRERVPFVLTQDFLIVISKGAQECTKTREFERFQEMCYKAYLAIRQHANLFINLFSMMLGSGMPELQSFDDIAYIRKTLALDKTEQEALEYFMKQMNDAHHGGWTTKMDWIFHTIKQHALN
Sequence of CYP2D6 (P10635 whole entry): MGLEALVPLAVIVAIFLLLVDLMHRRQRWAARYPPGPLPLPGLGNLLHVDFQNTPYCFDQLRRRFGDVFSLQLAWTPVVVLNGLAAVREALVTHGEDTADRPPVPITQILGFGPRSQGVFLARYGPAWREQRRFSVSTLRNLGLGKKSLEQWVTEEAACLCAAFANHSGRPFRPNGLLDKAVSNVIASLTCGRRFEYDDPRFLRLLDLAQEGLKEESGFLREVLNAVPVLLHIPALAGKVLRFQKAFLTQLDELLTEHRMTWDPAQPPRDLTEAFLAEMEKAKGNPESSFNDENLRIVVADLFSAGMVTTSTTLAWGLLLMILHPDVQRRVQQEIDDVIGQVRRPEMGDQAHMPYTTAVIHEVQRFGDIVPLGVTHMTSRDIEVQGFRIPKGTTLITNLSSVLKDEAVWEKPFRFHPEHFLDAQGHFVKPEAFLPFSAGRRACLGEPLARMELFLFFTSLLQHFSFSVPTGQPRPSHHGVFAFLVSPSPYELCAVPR
Sequence of CYP2C19 (P33261 whole entry): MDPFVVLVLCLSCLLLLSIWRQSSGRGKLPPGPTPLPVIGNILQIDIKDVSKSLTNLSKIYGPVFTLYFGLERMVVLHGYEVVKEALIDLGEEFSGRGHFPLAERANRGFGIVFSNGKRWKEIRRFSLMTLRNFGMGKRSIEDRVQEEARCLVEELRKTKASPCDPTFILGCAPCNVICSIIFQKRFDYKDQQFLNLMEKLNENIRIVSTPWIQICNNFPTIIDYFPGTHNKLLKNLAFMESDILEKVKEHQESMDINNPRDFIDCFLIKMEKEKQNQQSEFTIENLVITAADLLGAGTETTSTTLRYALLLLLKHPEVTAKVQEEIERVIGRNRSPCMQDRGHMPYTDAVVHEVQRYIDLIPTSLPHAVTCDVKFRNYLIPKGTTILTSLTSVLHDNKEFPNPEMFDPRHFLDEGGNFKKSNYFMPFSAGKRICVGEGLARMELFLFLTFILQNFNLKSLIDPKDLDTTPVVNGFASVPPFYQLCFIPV
Sequence of CYP3A4 (P08684 whole entry): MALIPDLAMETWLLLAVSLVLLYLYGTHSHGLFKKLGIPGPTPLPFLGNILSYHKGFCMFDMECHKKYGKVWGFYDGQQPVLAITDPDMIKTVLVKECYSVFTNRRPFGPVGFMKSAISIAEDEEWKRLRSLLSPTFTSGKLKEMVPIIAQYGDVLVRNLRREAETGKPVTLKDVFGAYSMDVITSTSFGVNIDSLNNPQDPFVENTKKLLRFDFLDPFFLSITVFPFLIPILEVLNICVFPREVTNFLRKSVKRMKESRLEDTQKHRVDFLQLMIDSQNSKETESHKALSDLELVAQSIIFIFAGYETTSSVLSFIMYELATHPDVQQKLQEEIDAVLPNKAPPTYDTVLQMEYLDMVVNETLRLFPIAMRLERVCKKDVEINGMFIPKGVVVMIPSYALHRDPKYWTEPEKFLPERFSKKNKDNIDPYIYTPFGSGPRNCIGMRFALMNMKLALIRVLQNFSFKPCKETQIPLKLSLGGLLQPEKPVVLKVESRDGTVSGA
Sequence of CYP2C9 (P11712 whole entry): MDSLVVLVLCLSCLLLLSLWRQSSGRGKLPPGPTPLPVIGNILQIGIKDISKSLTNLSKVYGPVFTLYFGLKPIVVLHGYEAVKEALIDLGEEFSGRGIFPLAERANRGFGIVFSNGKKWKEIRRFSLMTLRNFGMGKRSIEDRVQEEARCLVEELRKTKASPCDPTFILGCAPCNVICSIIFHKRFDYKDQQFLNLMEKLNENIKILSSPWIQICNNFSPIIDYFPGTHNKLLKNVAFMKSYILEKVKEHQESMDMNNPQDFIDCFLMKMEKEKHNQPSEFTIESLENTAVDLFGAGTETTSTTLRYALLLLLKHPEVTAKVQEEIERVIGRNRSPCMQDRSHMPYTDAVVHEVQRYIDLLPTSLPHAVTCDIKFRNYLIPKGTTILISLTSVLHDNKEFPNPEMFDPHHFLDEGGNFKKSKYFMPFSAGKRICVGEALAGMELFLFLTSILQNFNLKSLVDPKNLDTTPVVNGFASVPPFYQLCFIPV

| Structure (SMILES) | Activity (MCF7) | inhibition at 10 min, 10 µM (CYP1A2) [%] | Ratio IC50 (Homo sapiens [1]) | GI50 [3] [µM] | solubility thermodynamic at 4 h [4] [µg/mL] | GI50 [5] [µM] | Ratio IC50 (Homo sapiens [6]) | GI50 [7] [µM] | solubility thermodynamic at 4 h [8] [µg/mL] | inhibition at 10 min, 10 µM (CYP2D6) [%] | efflux ratio at 1.5 h [9] | solubility thermodynamic at 4 h [10] [µg/mL] | GI50 at 48 h [11] [µM] | GI50 at 48 h [12] [µM] | solubility thermodynamic at 4 h [13] [µg/mL] | GI50 [14] [µM] | inhibition [15] [%] | inhibition at 10 min, 10 µM (CYP3A4) [%] | inhibition at 10 min, 10 µM (CYP2C19) [%] | Ratio IC50 (Homo sapiens [16]) | further results |
| --- | --- | --- | --- | --- | --- | --- | --- | --- | --- | --- | --- | --- | --- | --- | --- | --- | --- | --- | --- | --- | --- |
| N#CCc1ccc(Nc2ncnc3ccc(-c4cncc5ccccc45)cc23)cc1 | Dose-dependent effect | 72 | > 133 | 10 | 1 (≈ 2.58 µM) | 12 | 5.9 | 12 | 800 (≈ 2060 µM) | -35 | 1.2 | 1 (≈ 2.58 µM) | > 50 | > 50 | 1 (≈ 2.58 µM) | 9 | 48.8 | 27 | 34 | 56 | inhibition in vivo at 70 mg/kg [2]: 25.8%; GI50 [17]: 9 µM; GI50 at 48 h [18]: > 50 µM; Activity (PC-3): Dose-dependent effect; inhibition at 10 min, 10 µM (CYP2C9): 87% |
| N#CCc1ccc(Nc2ncnc3ccc(-c4ccc5[nH]ccc5c4)cc23)cc1 | Dose-dependent effect | 30 | > 49.7 | 18 | 10 (≈ 26.6 µM) | 7 | > 49.7 | 31 | 80 (≈ 213 µM) | 29 | 1.3 | 10 (≈ 26.6 µM) | > 50 | > 50 | 5 (≈ 13.3 µM) | 16 | 47.5 | 51 | 10 | 3.7 | Activity (Mus musculus): 22.57 g; GI50 [17]: 24 µM; GI50 at 48 h [18]: > 50 µM; Activity (PC-3): Dose-dependent effect; inhibition at 10 min, 10 µM (CYP2C9): 88% |
